{"source": "paper PMC10012271", "about": "(ACS Infectious Diseases, 2023)", "key": {"[1]": {"target": "human recombinant glyoxylase II (Homo sapiens, UniProt Q16775)", "test": "Binding specificity, glyoxylase II activity", "type": "biochemical", "details": "for reduction of glyoxylase II activity: concentration not stated in the sentence (Table S2)"}, "[2]": {"system": "Klebsiella pneumoniae ATCC 700603", "test": "MIC, broth microdilution / checkerboard", "type": "cell-based"}, "[3]": {"system": "Klebsiella pneumoniae NDM", "test": "MIC, broth microdilution / checkerboard", "type": "cell-based", "outline": "(§1)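 Two-fold dilution series in Mueller Hinton broth, per CLSI. Meropenem stock was in water and test compound stock in 50% DMSO, with final DMSO <1.0%. Wells got a 0.5 McFarland-standardised inoculum and were incubated at 35 °C for 18–20 h. MIC was the lowest concentration with no visible growth, run in triplicate.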"}, "E. coli TWA (IMP-8)": {"system": "E. coli TWA (IMP-8)", "test": "Antimicrobial susceptibility testing, broth microdilution", "type": "cell-based", "details": "Escherichia coli, read-out: MIC alone", "outline": "as §1"}, "K. pneumoniae NDM": {"system": "K. pneumoniae NDM", "test": "Time kill kinetic study", "type": "cell-based", "details": "without BP1", "outline": "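Overnight culture was diluted to about 10^6 cfu/mL and exposed to test compound fixed at 32 mg/L plus meropenem 0.5, 1 or 2 mg/L. Incubation was at 35 °C with 100 rpm shaking, alongside drug-free and meropenem-only controls. At 0, 2, 4, 6, 8 and 24 h, 0.1 mL was plated on MHA and incubated at 35 °C for ≥18 h, then cfu/mL counted. Analysis was by ANOVA.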"}, "E. cloacae KAR (VIM-1)": {"system": "E. cloacae KAR (VIM-1)", "test": "Antimicrobial susceptibility testing, broth microdilution", "type": "cell-based", "details": "Enterobacter cloacae, read-out: MIC alone", "outline": "as §1"}, "[4]": {"test": "In vivo single-dose pharmacokinetics", "design": "species or system BALB/c mice", "details": "10 mg/kg.b.w IP, plasma", "outline": "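Female BALB/c mice, 6–8 weeks, acclimatised two weeks, got meropenem 10 mg/kg.b.w plus test compound 10 mg/kg.b.w together IP. Animals were killed at 0, 5, 15, 30, 45, 60, 90 and 120 min post-dose, with blood taken by cardiac puncture and stored at −80 °C. Drugs were quantified by LC–MS/MS (C18, water/acetonitrile with 0.1% TFA gradient, ESI, MRM mode).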"}, "E. coli ATCC 25922": {"system": "E. coli ATCC 25922", "test": "Antimicrobial susceptibility testing, broth microdilution", "type": "cell-based", "details": "Escherichia coli, ATCC25922, read-out: MIC alone", "outline": "as §1"}, "E. coli JAP (IMP-1)": {"system": "E. coli JAP (IMP-1)", "test": "Antimicrobial susceptibility testing, broth microdilution", "type": "cell-based", "details": "Escherichia coli, read-out: MIC alone", "outline": "as §1"}, "E. coli FEK (NDM-4)": {"system": "E. coli FEK (NDM-4)", "test": "Antimicrobial susceptibility testing, broth microdilution", "type": "cell-based", "details": "Escherichia coli, read-out: MIC alone", "outline": "as §1"}, "E. coli AUS 271 (NDM-1)": {"system": "E. coli AUS 271 (NDM-1)", "test": "Antimicrobial susceptibility testing, broth microdilution", "type": "cell-based", "details": "Escherichia coli, read-out: MIC alone", "outline": "as §1"}, "[5]": {"system": "K. pneumoniae USA 449 (NDM)", "test": "Antimicrobial susceptibility testing, broth microdilution", "type": "cell-based", "details": "Klebsiella pneumoniae, read-out: MIC alone", "outline": "as §1"}, "[6]": {"system": "E. cloacae IR 386 (NDM-1)", "test": "Antimicrobial susceptibility testing, broth microdilution", "type": "cell-based", "details": "Enterobacter cloacae, read-out: MIC alone", "outline": "as §1"}}, "note": "“Also recorded” adds a separate entry of the source.", "data": [{"smiles": "O=C(O)CN(CCN(CC(=O)O)CC(=O)O)CC(=O)O", "note": "[EDTA]", "values": [{"measurement": "reduction of glyoxylase II activity", "setting": "[1]", "value": 39, "unit": "%"}]}, {"smiles": "O=C(O)CN1CCN(CC(=O)O)CCN(CC(=O)O)CC1", "note": "[NOTA, 1,4,7-triazacyclononane-1,4,7-triacetic acid]", "values": [{"measurement": "inhibition of glyoxylase II", "setting": "[1]; up to 500 μM", "value": "did not reduce the activity"}, {"measurement": "MIC", "setting": "[2]; drug alone", "value": "do not possess any activity; also recorded: resistant from 256 to 0.125"}, {"measurement": "MIC", "setting": "[3]; drug alone", "value": "do not possess any activity"}]}, {"smiles": "c1ccc(CN(CCN(Cc2ccccn2)Cc2ccccn2)Cc2ccccn2)nc1", "note": "[TPEN, N,N,N′,N′-tetrakis(2-pyridinylmethyl)-1,2-ethanediamine]", "values": [{"measurement": "reduction of glyoxylase II activity", "setting": "[1]", "value": 48, "unit": "%"}]}, {"smiles": "C[C@@H](O)[C@H]1C(=O)N2C(C(=O)O)=C(S[C@@H]3CN[C@H](C(=O)N(C)C)C3)[C@H](C)[C@H]12", "note": "[meropenem]", "values": [{"measurement": "MIC", "setting": "E. coli TWA (IMP-8)", "value": 4, "unit": "µg/mL"}, {"measurement": "time-kill activity, meropenem-only test group", "setting": "K. pneumoniae NDM", "value": "ineffectiveness"}, {"measurement": "MIC", "setting": "E. cloacae KAR (VIM-1)", "value": 16, "unit": "µg/mL"}, {"measurement": "time of peak concentration (Cmax) post drug administration", "setting": "[4]", "value": 15, "unit": "min"}, {"measurement": "MIC", "setting": "E. coli ATCC 25922", "value": 0.06, "unit": "µg/mL"}, {"measurement": "MIC", "setting": "E. coli JAP (IMP-1)", "value": 8, "unit": "µg/mL"}, {"measurement": "MIC", "setting": "E. coli FEK (NDM-4)", "value": 128, "unit": "µg/mL"}, {"measurement": "MIC", "setting": "E. coli AUS 271 (NDM-1)", "value": 128, "unit": "µg/mL"}, {"measurement": "MIC", "setting": "[5]", "value": 128, "unit": "µg/mL"}, {"measurement": "MIC", "setting": "[2]; Klebsiella pneumoniae, ATCC700603", "value": 0.03, "unit": "µg/mL"}, {"measurement": "MIC", "setting": "[3]; Klebsiella pneumoniae", "value": 128, "unit": "µg/mL"}, {"measurement": "MIC", "setting": "[6]", "value": 32, "unit": "µg/mL"}]}]}
